Data on one compound can be found in ChEMBL document CHEMBL4261600 (Eur J Med Chem, 2018).

Broadly, the GI50 is the concentration giving 50% growth inhibition. A word on the EC50: it is the concentration giving half of the maximal effect.

A value given as a limit tells only on which side of the number the result lay.

Assay [1] deals with Ramos. The assay is described as follows: Antiproliferative activity against human Ramos cells after 72 hrs by Celltiter-Glo assay. It counts as functional. Summed up: (§1)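 Cells seeded at 3000/well in 96-well plates, exposed to serially diluted compound for 72 h at 37 °C, 5% CO2. Viability read by CellTiter-Glo luminescence and normalized to DMSO control. GI50 derived from curve fit, mean of three independent measurements. Culture media: DMEM/10% FBS for adherent lines; IMDM for MV4-11 and MEC-1/2; RPMI 1640 for suspension lines and CHL.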
(In general: In ATP-based viability assays light output follows the ATP content of the culture.)

Assay [2] has as its target Ephrin type-B receptor 4 (Homo sapiens) (UniProt P54760). The assay is described as follows: Binding affinity to wild-type human partial length EPHB4 (H585 to G892 residues) expressed in bacterial expression system assessed as remaining unbound target protein level at 1000 nM by Kinomescan method relative to control. The procedure, abridged:
(§2)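 KINOMEscan binding panel of 468 kinases/mutants. Inhibitor was tested at a single concentration of 1 μM. Binding is reported as percent of control, defined relative to a DMSO control.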

The subject of assay [3] is Mast/stem cell growth factor receptor Kit (Homo sapiens), P10721 [V559D,V654A]. The assay can be described thus: Binding affinity to human partial length KIT V559D/V654A double mutant (Y545 to D952 residues) expressed in bacterial expression system assessed as remaining unbound target protein level at 1000 nM by Kinomescan method relative to control. Summed up: (§3)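 KINOMEscan competition-binding profiling across the panel of 468 kinases and mutants, with inhibitor tested at 1 μM. Binding is expressed as percent of control, with DMSO as the reference control.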

The target of assay [4] is Mitogen-activated protein kinase 6 (Homo sapiens) (UniProt Q16659). The assay is described as follows: Binding affinity to wild-type human partial length ERK3 (M1 to P413 residues) expressed in bacterial expression system assessed as remaining unbound target protein level at 1000 nM by Kinomescan method relative to control.
The target of assay [5] is Dual specificity mitogen-activated protein kinase kinase 3 (Homo sapiens) (UniProt P46734). The assay is described as follows: Binding affinity to wild-type human full length MEK3 (M1 to S318 residues) expressed in mammalian expression system assessed as remaining unbound target protein level at 1000 nM by Kinomescan method relative to control. Summed up:
(§4)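 KINOMEscan competition binding profile across a panel of 468 kinases and mutants, with the inhibitor tested at a single concentration of 1 μM. Binding is reported as percent of control, meaning signal relative to a DMSO control.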

Assay [6] concerns the target Cyclin-dependent kinase 9 (Homo sapiens, UniProt P50750). The assay can be described thus: Inhibition of CDK9 in human MEC1 cells assessed as decrease in RNA polymerase 2 phosphorylation at Ser 2 residues in CTD domain after 2 hrs by immunoblotting analysis. It counts as cell-based. A general note: Immunoblotting shows a protein as a band on a membrane.
Assay [7] relates to Hepatocyte growth factor receptor (Homo sapiens), P08581 [Y1235D]. The assay is described as follows: Binding affinity to human partial length MET Y1235D mutant (D1010 to S1367 residues) expressed in bacterial expression system assessed as remaining unbound target protein level at 1000 nM by Kinomescan method relative to control. The procedure, abridged: as §3
In assay [8] the target is Myosin-IIIa (Homo sapiens) (UniProt Q8NEV4). The assay is described as follows: Binding affinity to wild-type human partial length MYO3A (M1 to K338 residues) expressed in bacterial expression system assessed as remaining unbound target protein level at 1000 nM by Kinomescan method relative to control.
Assay [9] deals with Atypical kinase COQ8A, mitochondrial (Homo sapiens) (UniProt Q8NI60). The assay is described as follows: Binding affinity to wild-type human […] length ADCK3 (M280 to Q647 residues) expressed in bacterial expression system assessed as remaining unbound target protein level at 1000 nM by Kinomescan method relative to control. Summed up:
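Single-point competition binding screen across a panel of 468 kinases and mutants, with the inhibitor at 1 μM. Binding is read out as percent of a DMSO control, and targets below 1 percent control were classed as strong binders.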

Assay [10] has as its target Tyrosine-protein kinase Lck (Homo sapiens) (UniProt P06239). The assay is described as follows: Binding affinity to wild-type human partial length LCK (R207 to P509 residues) expressed in bacterial expression system assessed as remaining unbound target protein level at 1000 nM by Kinomescan method relative to control. The procedure, abridged: as §2
For assay [11], the target named is Platelet-derived growth factor receptor beta (Homo sapiens) (UniProt P09619). The assay can be described thus: Binding affinity to wild-type human partial length PDGFRB (V582 to Y1009 residues) expressed in bacterial expression system assessed as remaining unbound target protein level at 1000 nM by Kinomescan method relative to control. The procedure, abridged: as §2

For assay [12], the target named is Serine/threonine-protein kinase DCLK1 (Homo sapiens) (UniProt O15075). The assay is described as follows: Binding affinity to wild-type human partial length DCAMKL1 (L270 to A662 residues) expressed in mammalian expression system assessed as remaining unbound target protein level at 1000 nM by Kinomescan method relative to control.
The test system of assay [13] is Epidermal growth factor receptor (Homo sapiens), P00533 [L858R]. The assay is described as follows: Binding affinity to human partial length EGFR L858R mutant (R669 to V1011 residues) expressed in bacterial expression system assessed as remaining unbound target protein level at 1000 nM by Kinomescan method relative to control. Summed up:
as §3

For assay [14], the target named is Mitogen-activated protein kinase kinase kinase 15 (Homo sapiens) (UniProt Q6ZN16). The assay can be described thus: Binding affinity to wild-type human partial length MAP3K15 (T625 to L932 residues) expressed in mammalian expression system assessed as remaining unbound target protein level at 1000 nM by Kinomescan method relative to control.
In assay [15] the test system is U-937. The assay can be described thus: Antiproliferative activity against human U937 cells after 72 hrs by Celltiter-Glo assay. It counts as functional. Particulars: U-937, 72 h. Summed up: as §1
Assay [16] deals with Protein kinase C epsilon type (Homo sapiens) (UniProt Q02156). The assay is described as follows: Binding affinity to wild-type human partial length PRKCE (A378 to P737 residues) expressed in mammalian expression system assessed as remaining unbound target protein level at 1000 nM by Kinomescan method relative to control.
The target in assay [17] is Mitogen-activated protein kinase kinase kinase 3 (Homo sapiens) (UniProt Q99759). The assay is described as follows: Binding affinity to wild-type human partial length MAP3K3 (E320 to Y626 residues) expressed in mammalian expression system assessed as remaining unbound target protein level at 1000 nM by Kinomescan method relative to control.
In assay [18] the target is Platelet-derived growth factor receptor alpha (Homo sapiens) (UniProt P16234). The assay can be described thus: Binding affinity to wild-type human partial length PDGFRA (V575 to D1002 residues) expressed in mammalian expression system assessed as remaining unbound target protein level at 1000 nM by Kinomescan method relative to control.
Assay [19] addresses Non-receptor tyrosine-protein kinase TNK1 (Homo sapiens) (UniProt Q13470). The assay is described as follows: Binding affinity to wild-type human full length TNK1 (M1 to P661 residues) expressed in bacterial expression system assessed as remaining unbound target protein level at 1000 nM by Kinomescan method relative to control. The procedure, abridged:
as §4

Assay [20] is filed under the species Homo sapiens. The assay can be described thus: Selectivity ratio of IC50 for recombinant full length His-tagged human CDK1/CyclinB to IC50 for recombinant full length His-tagged human CDK9/CyclinT1.

Cyclin-dependent kinase 9, sequence (P50750 whole entry, the tested form may be a part): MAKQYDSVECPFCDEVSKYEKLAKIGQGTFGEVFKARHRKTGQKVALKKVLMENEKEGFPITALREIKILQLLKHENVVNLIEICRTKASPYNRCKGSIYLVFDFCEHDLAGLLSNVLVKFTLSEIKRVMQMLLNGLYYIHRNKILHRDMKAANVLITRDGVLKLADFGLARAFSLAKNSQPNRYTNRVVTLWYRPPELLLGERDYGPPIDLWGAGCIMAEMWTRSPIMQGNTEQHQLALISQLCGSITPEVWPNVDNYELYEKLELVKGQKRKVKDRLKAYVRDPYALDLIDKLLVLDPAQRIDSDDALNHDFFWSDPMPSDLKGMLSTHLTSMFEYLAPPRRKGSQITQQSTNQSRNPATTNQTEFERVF
Dual specificity mitogen-activated protein kinase kinase 3 (Homo sapiens), sequence (P46734 whole entry, the tested form may be a part): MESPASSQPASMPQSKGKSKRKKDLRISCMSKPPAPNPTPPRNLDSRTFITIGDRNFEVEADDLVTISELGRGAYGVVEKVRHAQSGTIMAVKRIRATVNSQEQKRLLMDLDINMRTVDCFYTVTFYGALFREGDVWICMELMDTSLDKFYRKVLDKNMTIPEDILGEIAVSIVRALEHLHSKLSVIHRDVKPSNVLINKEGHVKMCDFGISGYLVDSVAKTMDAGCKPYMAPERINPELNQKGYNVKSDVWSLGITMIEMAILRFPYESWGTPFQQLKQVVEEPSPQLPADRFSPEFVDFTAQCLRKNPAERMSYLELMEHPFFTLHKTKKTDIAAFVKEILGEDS
Mitogen-activated protein kinase kinase kinase 3 (Homo sapiens), sequence (Q99759 whole entry, the tested form may be a part): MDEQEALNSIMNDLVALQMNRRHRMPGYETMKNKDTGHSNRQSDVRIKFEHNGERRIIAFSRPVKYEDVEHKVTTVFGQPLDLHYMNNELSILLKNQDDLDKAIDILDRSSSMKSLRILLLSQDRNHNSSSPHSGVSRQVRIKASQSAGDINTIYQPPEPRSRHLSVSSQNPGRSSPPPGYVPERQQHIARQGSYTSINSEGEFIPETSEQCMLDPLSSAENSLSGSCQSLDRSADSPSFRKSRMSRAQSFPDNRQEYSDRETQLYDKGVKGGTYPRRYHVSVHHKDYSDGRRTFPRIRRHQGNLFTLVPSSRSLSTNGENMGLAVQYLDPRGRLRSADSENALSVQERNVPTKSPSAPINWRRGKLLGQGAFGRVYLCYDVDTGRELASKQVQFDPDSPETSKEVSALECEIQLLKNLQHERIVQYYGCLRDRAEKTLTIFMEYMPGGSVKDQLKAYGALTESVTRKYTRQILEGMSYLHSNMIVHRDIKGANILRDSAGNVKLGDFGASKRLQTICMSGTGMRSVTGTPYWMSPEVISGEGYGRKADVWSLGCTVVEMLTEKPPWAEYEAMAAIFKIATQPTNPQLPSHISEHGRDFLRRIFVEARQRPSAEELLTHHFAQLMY
Tyrosine-protein kinase Lck (Homo sapiens), sequence (P06239 2-509 limits assumed): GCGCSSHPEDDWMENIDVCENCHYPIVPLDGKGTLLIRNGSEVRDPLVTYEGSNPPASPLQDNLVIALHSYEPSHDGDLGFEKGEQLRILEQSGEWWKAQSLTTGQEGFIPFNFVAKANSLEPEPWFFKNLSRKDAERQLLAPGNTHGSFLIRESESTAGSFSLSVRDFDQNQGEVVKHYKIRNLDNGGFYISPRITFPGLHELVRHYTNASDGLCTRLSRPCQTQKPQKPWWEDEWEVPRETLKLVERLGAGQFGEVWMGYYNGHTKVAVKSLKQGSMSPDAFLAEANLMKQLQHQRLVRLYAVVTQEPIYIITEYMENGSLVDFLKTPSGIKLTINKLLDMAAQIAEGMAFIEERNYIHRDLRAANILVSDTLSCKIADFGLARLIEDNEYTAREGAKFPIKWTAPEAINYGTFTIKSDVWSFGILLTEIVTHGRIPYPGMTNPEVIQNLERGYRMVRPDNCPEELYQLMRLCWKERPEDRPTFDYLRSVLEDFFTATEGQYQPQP
Platelet-derived growth factor receptor alpha (Homo sapiens), sequence (P16234 whole entry, the tested form may be a part): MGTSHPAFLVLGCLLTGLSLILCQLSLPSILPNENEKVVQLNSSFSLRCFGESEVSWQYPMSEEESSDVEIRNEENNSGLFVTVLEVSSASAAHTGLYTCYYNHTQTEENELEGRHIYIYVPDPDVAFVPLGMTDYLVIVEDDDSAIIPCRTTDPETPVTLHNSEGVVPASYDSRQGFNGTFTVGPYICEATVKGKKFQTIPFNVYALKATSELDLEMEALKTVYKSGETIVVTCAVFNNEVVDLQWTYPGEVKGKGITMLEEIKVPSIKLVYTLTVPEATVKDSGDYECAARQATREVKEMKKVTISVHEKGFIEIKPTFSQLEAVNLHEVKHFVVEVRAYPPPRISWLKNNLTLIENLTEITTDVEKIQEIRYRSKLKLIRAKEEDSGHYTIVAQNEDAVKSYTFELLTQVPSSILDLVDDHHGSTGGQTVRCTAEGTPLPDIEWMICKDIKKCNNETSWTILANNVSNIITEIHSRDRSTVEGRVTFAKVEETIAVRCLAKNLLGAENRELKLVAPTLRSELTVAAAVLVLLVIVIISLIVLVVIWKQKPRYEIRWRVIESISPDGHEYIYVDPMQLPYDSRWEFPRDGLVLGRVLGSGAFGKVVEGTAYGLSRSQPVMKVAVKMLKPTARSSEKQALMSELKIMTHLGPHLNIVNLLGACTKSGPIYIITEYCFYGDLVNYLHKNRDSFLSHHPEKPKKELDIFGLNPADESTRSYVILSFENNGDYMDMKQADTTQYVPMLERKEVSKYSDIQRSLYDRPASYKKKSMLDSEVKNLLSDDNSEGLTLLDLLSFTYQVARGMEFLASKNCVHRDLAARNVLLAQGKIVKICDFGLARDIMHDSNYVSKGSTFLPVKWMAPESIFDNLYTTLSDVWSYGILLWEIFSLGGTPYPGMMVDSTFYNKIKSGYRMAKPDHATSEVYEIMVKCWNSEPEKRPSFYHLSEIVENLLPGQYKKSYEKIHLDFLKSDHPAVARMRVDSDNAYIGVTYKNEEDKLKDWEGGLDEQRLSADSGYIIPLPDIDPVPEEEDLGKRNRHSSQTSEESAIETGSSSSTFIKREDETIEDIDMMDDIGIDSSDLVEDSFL
Non-receptor tyrosine-protein kinase TNK1 (Homo sapiens), sequence (Q13470 whole entry, the tested form may be a part): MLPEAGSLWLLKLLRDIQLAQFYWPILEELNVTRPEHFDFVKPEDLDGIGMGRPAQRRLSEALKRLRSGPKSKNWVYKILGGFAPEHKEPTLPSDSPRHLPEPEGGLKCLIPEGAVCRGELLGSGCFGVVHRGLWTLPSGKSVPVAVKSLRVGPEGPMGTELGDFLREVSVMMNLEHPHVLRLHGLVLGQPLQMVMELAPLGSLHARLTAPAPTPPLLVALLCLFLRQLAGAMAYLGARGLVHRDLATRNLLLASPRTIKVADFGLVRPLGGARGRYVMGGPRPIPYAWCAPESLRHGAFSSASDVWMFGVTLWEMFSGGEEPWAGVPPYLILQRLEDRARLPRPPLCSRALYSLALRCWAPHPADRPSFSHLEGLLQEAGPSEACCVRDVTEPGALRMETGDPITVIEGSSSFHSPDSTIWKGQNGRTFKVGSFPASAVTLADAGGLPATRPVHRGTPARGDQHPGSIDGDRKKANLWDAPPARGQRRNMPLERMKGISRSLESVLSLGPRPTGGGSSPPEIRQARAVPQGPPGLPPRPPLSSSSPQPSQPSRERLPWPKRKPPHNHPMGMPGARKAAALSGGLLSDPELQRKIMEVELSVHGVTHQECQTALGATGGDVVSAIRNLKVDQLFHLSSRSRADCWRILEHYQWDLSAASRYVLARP
Protein kinase C epsilon type (Homo sapiens), sequence (Q02156 whole entry, the tested form may be a part): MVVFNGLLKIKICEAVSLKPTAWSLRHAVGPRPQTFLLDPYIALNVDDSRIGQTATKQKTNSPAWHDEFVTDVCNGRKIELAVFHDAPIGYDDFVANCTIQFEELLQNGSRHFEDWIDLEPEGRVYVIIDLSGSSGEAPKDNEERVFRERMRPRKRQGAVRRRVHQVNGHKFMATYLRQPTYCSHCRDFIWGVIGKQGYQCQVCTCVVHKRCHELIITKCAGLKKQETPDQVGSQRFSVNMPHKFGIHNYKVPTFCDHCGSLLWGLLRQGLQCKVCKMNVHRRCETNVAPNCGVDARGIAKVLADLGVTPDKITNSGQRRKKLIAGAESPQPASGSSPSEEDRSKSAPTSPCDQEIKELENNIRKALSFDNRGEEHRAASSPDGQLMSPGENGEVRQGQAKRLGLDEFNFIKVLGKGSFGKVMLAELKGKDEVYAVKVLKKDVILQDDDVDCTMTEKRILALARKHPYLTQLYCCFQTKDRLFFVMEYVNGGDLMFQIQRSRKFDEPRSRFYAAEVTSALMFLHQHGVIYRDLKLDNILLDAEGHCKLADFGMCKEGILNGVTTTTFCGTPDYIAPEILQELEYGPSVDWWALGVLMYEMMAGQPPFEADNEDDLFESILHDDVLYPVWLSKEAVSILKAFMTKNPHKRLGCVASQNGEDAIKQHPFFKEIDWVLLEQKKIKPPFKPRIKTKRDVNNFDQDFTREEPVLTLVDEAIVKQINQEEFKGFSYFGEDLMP
Atypical kinase COQ8A, mitochondrial (Homo sapiens), sequence (Q8NI60 163-647 limits assumed): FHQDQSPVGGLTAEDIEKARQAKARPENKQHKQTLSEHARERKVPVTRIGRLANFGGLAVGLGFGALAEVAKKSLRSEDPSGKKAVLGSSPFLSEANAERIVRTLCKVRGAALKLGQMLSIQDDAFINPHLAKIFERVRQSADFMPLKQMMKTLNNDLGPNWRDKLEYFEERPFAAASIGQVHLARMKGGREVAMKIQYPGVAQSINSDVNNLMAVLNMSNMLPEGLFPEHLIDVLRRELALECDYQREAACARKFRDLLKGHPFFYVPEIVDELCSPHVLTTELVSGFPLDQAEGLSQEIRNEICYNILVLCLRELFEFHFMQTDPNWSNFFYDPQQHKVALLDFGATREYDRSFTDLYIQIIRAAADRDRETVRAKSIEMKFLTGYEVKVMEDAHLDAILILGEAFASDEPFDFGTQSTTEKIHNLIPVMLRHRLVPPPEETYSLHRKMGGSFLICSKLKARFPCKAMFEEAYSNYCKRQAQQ

Turning to `COCCN[C@H]1CC[C@H](Nc2cc(-c3csc(NCC4(C#N)CCOCC4)n3)c(Cl)cn2)CC1`, the GI50 in assay [1] came to 13 nM; in assay [15], 2 nM. The Activity in [2] was found to be 86%; in assay [3], 100%; in assay [4] it was 88%; in assay [5], 86%; in assay [7] it was 96%; in assay [8], 100%. Besides, the Activity in assay [9] worked out at 88%; in assay [10], 81%; in [11] it was 91%; in [12], 100%; in assay [13], 85%; in [14], 84%. Moreover, the Activity in [16] was found to be 93%; in assay [17], 100%; in assay [18], 100%; in assay [19], 56%. In [6], the half-maximal effective concentration (EC50) is less than 100 nM. In assay [6], the inhibition entry is “Dose-dependent effect”. Besides, the Ratio IC50 in [20] is more than 1000.
